Consider 4 compounds from ChEMBL document CHEMBL1124727, “Neuronal mapping of the heart with 6-[18F]fluorometaraminol” (1990).

The species named for test [1] is Canis familiaris. Put plainly: Normalized FMR Concentration in anterior wall of heart of phenol treated canine myocardium. The test is classed as functional, Canis lupus familiaris. The essentials: (§1)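 Mongrel dogs, LV anterior epicardium (LAD region) painted with 88% phenol in ethanol (v/v); 4–7 days later FMR iv, killed 1 h post by pentobarbital/KCl overdose. LV cut into ~1 cm transverse slices, then radial segments, gamma counted; % kg dose/g normalized to highest-activity segment (atria = 100%). Affected area = mean of three lowest contiguous segments in each of two midbasal slices; controls N = 3, treated N = 5.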

For test [2], the species on record is Canis familiaris. Put plainly: Normalized FMR Concentration in posterior wall of heart of phenol treated canine myocardium. The test is classed as functional, Canis lupus familiaris. Summed up:
as §1

Test [3] deals with Canis familiaris. Briefly: Tissue concentration in dog liver after iv administration. It counts as functional, Canis lupus familiaris. Summed up: (§2)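 Mongrel dogs (two female, 15.0 and 18.6 kg, 0.45 mCi; two male, 2.0 mCi) given FMR as iv cephalic-vein bolus in 2.0 mL sterile 0.15 M acetate buffer, pH 4.5. Killed 1 h later by iv pentobarbital; tissues washed in saline, blotted, weighed, gamma counted 1 min. Expressed as % kg dose/g, N = 4 (muscle, pancreas, kidney N = 2).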

The subject of test [4] is Canis familiaris. Briefly: Tissue concentration in dog adrenal medulla after iv administration. The test is classed as functional, Canis lupus familiaris. The essentials:
as §2

The subject of test [5] is Canis familiaris. Put plainly: Tissue concentration in dog blood after iv administration. The test is classed as functional, Canis lupus familiaris. The essentials: as §2
Test [6] deals with Canis familiaris. Put plainly: Tissue concentration in dog kidney after iv administration. The test is classed as functional, Canis lupus familiaris. The essentials:
as §2

The subject of test [7] is Canis familiaris. Put plainly: Tissue concentration in dog left atrium after iv administration. The test is classed as functional, Canis lupus familiaris, Cardiac atrium. Summed up:
as §2

Test [8] has as its system Canis familiaris. Put plainly: Tissue concentration in dog left ventricle after iv administration. It counts as functional, Canis lupus familiaris, Heart left ventricle. The essentials: as §2
In test [9] the test system is Canis familiaris. Put plainly: Tissue concentration in dog lung after iv administration. The test is classed as functional, Canis lupus familiaris. Summed up: as §2
Test [10] has as its system Canis familiaris. Put plainly: Tissue concentration in dog muscle after iv administration. The test is classed as functional, Canis lupus familiaris. The essentials:
as §2

The test system of test [11] is Canis familiaris. Briefly: Tissue concentration in dog pancreas after iv administration. It counts as functional, Canis lupus familiaris. The essentials: as §2
Test [12] concerns Canis familiaris. Put plainly: Tissue concentration in dog right atrium after iv administration. It counts as functional, Canis lupus familiaris, Cardiac atrium. Summed up:
as §2

Test [13] concerns Canis familiaris. Put plainly: Tissue concentration in dog right ventricle after iv administration. It counts as functional, Canis lupus familiaris, Heart right ventricle. Summed up: as §2
For test [14], the system named is Canis familiaris. Briefly: Tissue concentration in dog spleen after iv administration. It counts as functional, Canis lupus familiaris. Summed up: as §2
The test system of test [15] is Canis familiaris. Put plainly: Tissue concentration of the compound in dog adrenal cortex after iv administration. It counts as functional, Canis lupus familiaris. The essentials:
as §2

The subject of test [16] is Canis familiaris. Put plainly: Tissue concentration in dog heart after iv administration. The test is classed as functional, Canis lupus familiaris.
In test [17] the test system is Canis familiaris. Put plainly: Tissue concentration in dog left ventricle to blood ratio after iv administration. The test is classed as functional, Canis lupus familiaris. The essentials: as §2
Test [18] has as its system Canis familiaris. Briefly: Tissue concentration in dog thyroid after iv administration. It counts as functional, Canis lupus familiaris, Thyroid gland.
The species named for test [19] is Canis familiaris. Briefly: Concentration of Endogenous NE and FMR from Midbasal Slices of Phenol-Treated Canine in anterior wall. It counts as functional, organism-based. The settings on record: Canis lupus familiaris. The essentials: (§3)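 Phenol-painted (88% phenol in ethanol, epicardial LV anterior wall near LAD) dogs, 4–7 days post surgery; sacrificed 1 h after iv FMR by pentobarbital/KCl overdose. Midbasal LV slices cut into radial segments, gamma counted; homogenized in cold 0.4 M perchloric acid, NE by HPLC-fluorescence. FMR normalized to highest-activity segment = 100%. Three lowest contiguous segments per slice averaged versus opposed segments; Student's t test.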

The species named for test [20] is Canis familiaris. Briefly: Concentration of Endogenous NE and FMR from Midbasal Slices of Phenol-Treated Canine in posterior wall. It counts as functional, organism-based. Conditions: Canis lupus familiaris. The essentials:
as §3

Test [21] deals with Rattus norvegicus. Put plainly: Neuronal selectivity expressed as Concentration in blood after iv administration in rat, pretreated with 6-hydroxydopamine (control = 0.065+/-0.005). The test is classed as functional, organism-based. Conditions: tested as the 3H-labelled form.
Test [22] relates to Rattus norvegicus. Put plainly: Neuronal selectivity expressed as Concentration in spleen after iv administration in rat, pretreated with 6-hydroxydopamine (control = 0.85+/-0.005). It counts as functional, organism-based. Conditions: tested as the 3H-labelled form.
The subject of test [23] is Rattus norvegicus. Briefly: Neuronal selectivity expressed as Concentration in left atrium after iv administration in rat, pretreated with 6-hydroxydopamine (control =4.75+/-0.28). Conditions: Cardiac atrium, tested as the 3H-labelled form.
In test [24] the test system is Rattus norvegicus. Put plainly: Neuronal selectivity expressed as Concentration in rigt atrium after iv administration in rat, pretreated with 6-hydroxydopamine (control = 4.86+/-0.68). Conditions: Cardiac atrium, tested as the 3H-labelled form.
Test [25] deals with Rattus norvegicus. Put plainly: Neuronal selectivity expressed as Concentration in left ventricle after iv administration in rat, pretreated with 6-hydroxydopamine (control = 4.10+/-0.23). The settings on record: Heart left ventricle, tested as the 3H-labelled form.
In test [26] the test system is Rattus norvegicus. Briefly: Neuronal selectivity expressed as Concentration in right ventricle after iv administration in rat, pretreated with 6-hydroxydopamine (control = 4.86+/-0.24). Conditions: Heart right ventricle, tested as the 3H-labelled form.

For the compound `CC(N)C(O)c1cc(O)ccc1F` (centres undefined), the “[3H] concentration” value in the test listed under Canis familiaris [1] was determined as 14.5 % kg dose g-1; in the test listed under Canis familiaris [2] it was 53.8 % kg dose g-1; with Canis familiaris [3], 0.33 % kg dose g-1; with Canis familiaris [4], 9.89 % kg dose g-1; in the test on Canis familiaris [5], 0.04 % kg dose g-1; in the test with Canis familiaris [6] it was 0.41 % kg dose g-1. Besides, the “[3H] concentration” value in the test with Canis familiaris [7] is given as 1.54 % kg dose g-1; with Canis familiaris [8] it was 1.24 % kg dose g-1; in the test on Canis familiaris [9] it was 0.26 % kg dose g-1; with Canis familiaris [10], 0.07 % kg dose g-1; with Canis familiaris [11], 0.6 % kg dose g-1; in the test on Canis familiaris [12] it was 1.44 % kg dose g-1. The results for the “[3H] concentration” value with Canis familiaris [13], in the test with Canis familiaris [14] and in the test with Canis familiaris [15] were 0.89 % kg dose g-1, 0.69 % kg dose g-1 and 0.59 % kg dose g-1, respectively.

With `CC(N)C(O)c1ccc(I)c(O)c1` (centres undefined), the “[3H] concentration” value is given as 0.5 % kg dose g-1 in the test on Canis familiaris [3]; 0.45 % kg dose g-1 in the test with Canis familiaris [4]; 0.04 % kg dose g-1 in the test with Canis familiaris [5]; 0.17 % kg dose g-1 in the test on Canis familiaris [16]; 4 % kg dose g-1 in the test with Canis familiaris [17]; 0.25 % kg dose g-1 in the test with Canis familiaris [9]. Moreover, the “[3H] concentration” value in the test on Canis familiaris [14] amounted to 0.26 % kg dose g-1; in the test with Canis familiaris [18] it was 0.2 % kg dose g-1.

`CC(N)C(O)c1cc(O)ccc1I` (centres undefined): the “[3H] concentration” value in the test on Canis familiaris [3] was 0.49 % kg dose g-1; in the test on Canis familiaris [4], 0.2 % kg dose g-1; with Canis familiaris [5], 0.05 % kg dose g-1; in the test on Canis familiaris [16], 0.05 % kg dose g-1; with Canis familiaris [17], 1 % kg dose g-1; in the test on Canis familiaris [9], 0.26 % kg dose g-1. The “[3H] concentration” value in the test with Canis familiaris [14] amounted to 0.08 % kg dose g-1; with Canis familiaris [18] it was 0.06 % kg dose g-1.

With `NC[C@H](O)c1ccc(O)c(O)c1`, the Concentration in the test listed under Canis familiaris [19] stood at 303 ng/g; in the test filed under Canis familiaris [20] it was 1460 ng/g; in the test on Rattus norvegicus [21] it was 0.052 % dose g-1; in the test with Rattus norvegicus [22], 0.25 % dose g-1; with Rattus norvegicus [23], 0.39 % dose g-1; in the test with Rattus norvegicus [24] it was 0.29 % dose g-1. Besides, the Concentration in the test with Rattus norvegicus [25] was 0.6 % dose g-1; in the test on Rattus norvegicus [26] it was 0.41 % dose g-1.
